Measured values as given in ChEMBL document CHEMBL4382225, “Dimeric cinnamoylamide analogues for regulation of tyrosinase activity in melanoma cells: A role of diamide-link chain length” (Bioorg Med Chem, 2018).
The source made the active and inactive calls. No cut-off for these calls is given here.

Legend:
B16-F1 [1] = assay: Antimelanogenic activity in mouse B16-F1 cells assessed as reduction in alpha-MSH-stimulated melanin production preincubated for 72 hrs followed by alpha-MSH-stimulation and measured after 2 hrs; type: functional, cell-based
How it was run: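 B16F1 cells seeded at 1 × 10⁵ cells/well, exposed to compound at indicated concentrations (up to 150 μM) together with 200 nM α-MSH for 72 h. Cells washed twice in PBS, dissolved in 1 N NaOH with 10% DMSO at 80 °C for 2 h, lysate absorbance read at 405 nm. IC₅₀ for melanin production; mean (SD) of three independent experiments.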

B16-F1 [2] = assay: Cytotoxicity against mouse B16-F1 cells at 100 to 200 uM after 72 hrs by MTT assay; type: cell-based; settings: b16-f1, 72 h
How it was run: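 B16F1 cells grown in DMEM with 10% FBS and 1% penicillin/streptomycin at 37 °C, 5% CO₂. Seeded 1 × 10⁴ cells/well, treated at 100, 150 and 200 μM for 72 h. Medium removed, MTT added for 1 h, formazan dissolved in DMSO, absorbance at 570 nm. Mean SD of three independent experiments vs untreated cells.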

[3] = Metal chelating activity of the compound assessed as Cu2+-compound complex formation at 50 uM after 10 mins by UV-Vis spectrophotometric analysis
How it was run: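 Copper chelation by UV–vis spectra (220–400 nm). 50 μL of 50 μM compound in ethanol mixed with 0.95 mL aqueous 10 μM CuSO₄, or water as control, incubated at 25 °C for 10 min before spectra recorded.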

[4] = Antioxidant activity assessed as DPPH free radical scavenging activity after 10 mins; type: functional
Tyrosinase [5] = biological target: T1, Tyrosinase (Agaricus bisporus, UniProt O42713); assay: Inhibition of mushroom tyrosinase
T1 sequence (O42713 whole entry): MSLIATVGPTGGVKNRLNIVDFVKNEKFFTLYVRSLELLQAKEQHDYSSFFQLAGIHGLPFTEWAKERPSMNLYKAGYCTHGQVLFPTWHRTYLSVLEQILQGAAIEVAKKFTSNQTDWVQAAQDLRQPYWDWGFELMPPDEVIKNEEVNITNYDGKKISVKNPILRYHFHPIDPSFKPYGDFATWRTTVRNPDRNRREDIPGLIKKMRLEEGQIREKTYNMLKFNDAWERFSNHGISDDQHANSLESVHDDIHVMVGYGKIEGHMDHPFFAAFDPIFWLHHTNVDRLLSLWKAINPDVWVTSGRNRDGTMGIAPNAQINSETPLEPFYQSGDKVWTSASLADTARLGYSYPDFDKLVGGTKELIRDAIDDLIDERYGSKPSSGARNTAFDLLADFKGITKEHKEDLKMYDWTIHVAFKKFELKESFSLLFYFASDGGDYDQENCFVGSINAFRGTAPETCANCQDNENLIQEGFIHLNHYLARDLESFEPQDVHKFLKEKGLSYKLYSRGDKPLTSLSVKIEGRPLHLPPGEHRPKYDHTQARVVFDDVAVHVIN

[6] = Drug uptake in mouse B16-F1 cells; type: ADME, cell-based
Tyrosinase [7] = biological target: T2, Tyrosinase (Mus musculus, UniProt P11344); assay: Inhibition of tyrosinase in mouse B16-F1 cells; type: cell-based
T2 sequence (P11344 whole entry): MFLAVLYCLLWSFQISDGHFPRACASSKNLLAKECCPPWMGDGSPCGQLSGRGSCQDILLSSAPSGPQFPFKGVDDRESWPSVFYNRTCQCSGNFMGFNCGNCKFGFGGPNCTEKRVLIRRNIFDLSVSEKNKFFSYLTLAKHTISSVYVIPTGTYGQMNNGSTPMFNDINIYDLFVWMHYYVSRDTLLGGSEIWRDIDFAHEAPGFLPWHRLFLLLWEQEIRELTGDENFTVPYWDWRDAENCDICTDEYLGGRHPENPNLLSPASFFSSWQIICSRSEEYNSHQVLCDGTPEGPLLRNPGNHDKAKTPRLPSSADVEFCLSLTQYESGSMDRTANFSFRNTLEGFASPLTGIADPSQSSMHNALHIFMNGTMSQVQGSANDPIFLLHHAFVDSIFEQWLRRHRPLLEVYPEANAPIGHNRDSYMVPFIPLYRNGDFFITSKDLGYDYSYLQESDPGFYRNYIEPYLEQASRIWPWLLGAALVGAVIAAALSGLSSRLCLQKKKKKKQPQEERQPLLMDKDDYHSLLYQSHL
How it was run: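 Lysate of B16F1 cells in RIPA buffer, spun 13,000 rpm for 30 min at 4 °C, supernatant protein quantified by BCA. IC₅₀; mean (SD) of three independent experiments.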

Row | SMILES | IC50 (B16-F1 [1]) [µM] | Activity (B16-F1 [2]) | Activity [3] | EC50 [4] [µM] | IC50 (Tyrosinase [5]) [µM] | Drug uptake [6] | IC50 (Tyrosinase [7]) [µM]
1 | COc1ccc(/C=C/C(=O)NCCCNC(=O)/C=C/c2ccc(OC)c(O)c2)cc1O | 111 | Non-Toxic | Active | 2310 | 55.3 | Active | 46.7
2 | COc1cc(/C=C/C(=O)NCCNC(=O)/C=C/c2ccc(O)c(OC)c2)ccc1O | > 150 | Non-Toxic | – | 90 | > 150 | – | > 150
3 | O=C(/C=C/c1ccc(O)cc1)NCCCNC(=O)/C=C/c1ccc(O)cc1 | 45.6 | Non-Toxic | Active | > 5000 | 3.4 | – | 4.6
4 | COc1cc(/C=C/C(=O)NCCCNC(=O)/C=C/c2ccc(O)c(OC)c2)ccc1O | 123 | Non-Toxic | Active | 150 | 98.3 | Active | 65.2
5 | O=C(/C=C/c1cccc(O)c1)NCCCNC(=O)/C=C/c1cccc(O)c1 | 95.3 | Non-Toxic | Active | > 5000 | 55.2 | – | 40.2
6 | COc1ccc(/C=C/C(=O)NCCCCNC(=O)/C=C/c2ccc(OC)c(O)c2)cc1O | > 150 | Non-Toxic | – | 4200 | 80.2 | – | > 150
7 | COc1ccc(/C=C/C(=O)NCCNC(=O)/C=C/c2ccc(OC)c(O)c2)cc1O | > 150 | Non-Toxic | – | 2210 | 84.2 | – | > 150
8 | O=C(/C=C/c1cccc(O)c1)NCCCCNC(=O)/C=C/c1cccc(O)c1 | > 150 | Non-Toxic | – | > 5000 | > 150 | Active | > 150
9 | O=C(/C=C/c1ccc(O)cc1)NCCCCNC(=O)/C=C/c1ccc(O)cc1 | > 150 | Non-Toxic | – | > 5000 | 6.5 | Active | > 150
10 | O=C1O[C@H]([C@@H](O)CO)C(O)=C1O [ASCORBIC ACID] | – | – | – | 180 | – | – | –
11 | O=C(/C=C/c1cccc(O)c1)NCCNC(=O)/C=C/c1cccc(O)c1 | > 150 | Non-Toxic | – | > 5000 | 95.3 | – | > 150
12 | COc1cc(/C=C/C(=O)NCCCCNC(=O)/C=C/c2ccc(O)c(OC)c2)ccc1O [TERRESTRIBISAMIDE] | > 150 | Non-Toxic | Active | 830 | 108 | – | 88.4
13 | OC[C@H]1O[C@@H](Oc2ccc(O)cc2)[C@H](O)[C@@H](O)[C@@H]1O [ARBUTIN] | 148 | – | – | 1700 | – | – | –
14 | O=C(/C=C/c1ccc(O)cc1)NCCNC(=O)/C=C/c1ccc(O)cc1 | > 150 | Non-Toxic | – | > 5000 | 4.6 | – | > 150
